Reference: ChEMBL document CHEMBL5252513, “Identification of a Benzoisoxazoloazepine Inhibitor (CPI-0610) of the Bromodomain and Extra-Terminal (BET) Family as a Candidate for Human Clinical Trials” (J Med Chem, 2016)

Tests used:
[1] = Cmax in mouse at 10 mg/kg,sc; format: ADME, organism-based; parameters: dose 10 mg/kg, route sc; conditions: in vivo
[2] = Intrinsic clearance in mouse liver microsomes; format: ADME, Microsome; conditions: read-out: CLH
[3] = Toxicity in dog assessed as GI mucosal erosion at 2 to 6 mg/kg,po QD consecutive for 14 days followed by 2 weeks recovery period; format: organism-based, Canis lupus familiaris; conditions: in vivo, 336 h, dose 2-6 mg/kg, time 14 day
Procedure, shortened: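 Oral suspension given once daily for 14 consecutive days (rat 2, 6, 20 mg/kg; dog 2, 4, 6 mg/kg) in dose range-finding and GLP repeat-dose studies, GLP arms with an added 2-week recovery period; histopathology and clinical pathology findings recorded.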

[4] = biological target: T1, Transcription intermediary factor 1-alpha (Homo sapiens, UniProt O15164); experiment: Binding affinity to TRIM24 bromodomain (unknown origin) incubated for 60 mins by TR-FRET assay
T1 sequence (O15164 whole entry): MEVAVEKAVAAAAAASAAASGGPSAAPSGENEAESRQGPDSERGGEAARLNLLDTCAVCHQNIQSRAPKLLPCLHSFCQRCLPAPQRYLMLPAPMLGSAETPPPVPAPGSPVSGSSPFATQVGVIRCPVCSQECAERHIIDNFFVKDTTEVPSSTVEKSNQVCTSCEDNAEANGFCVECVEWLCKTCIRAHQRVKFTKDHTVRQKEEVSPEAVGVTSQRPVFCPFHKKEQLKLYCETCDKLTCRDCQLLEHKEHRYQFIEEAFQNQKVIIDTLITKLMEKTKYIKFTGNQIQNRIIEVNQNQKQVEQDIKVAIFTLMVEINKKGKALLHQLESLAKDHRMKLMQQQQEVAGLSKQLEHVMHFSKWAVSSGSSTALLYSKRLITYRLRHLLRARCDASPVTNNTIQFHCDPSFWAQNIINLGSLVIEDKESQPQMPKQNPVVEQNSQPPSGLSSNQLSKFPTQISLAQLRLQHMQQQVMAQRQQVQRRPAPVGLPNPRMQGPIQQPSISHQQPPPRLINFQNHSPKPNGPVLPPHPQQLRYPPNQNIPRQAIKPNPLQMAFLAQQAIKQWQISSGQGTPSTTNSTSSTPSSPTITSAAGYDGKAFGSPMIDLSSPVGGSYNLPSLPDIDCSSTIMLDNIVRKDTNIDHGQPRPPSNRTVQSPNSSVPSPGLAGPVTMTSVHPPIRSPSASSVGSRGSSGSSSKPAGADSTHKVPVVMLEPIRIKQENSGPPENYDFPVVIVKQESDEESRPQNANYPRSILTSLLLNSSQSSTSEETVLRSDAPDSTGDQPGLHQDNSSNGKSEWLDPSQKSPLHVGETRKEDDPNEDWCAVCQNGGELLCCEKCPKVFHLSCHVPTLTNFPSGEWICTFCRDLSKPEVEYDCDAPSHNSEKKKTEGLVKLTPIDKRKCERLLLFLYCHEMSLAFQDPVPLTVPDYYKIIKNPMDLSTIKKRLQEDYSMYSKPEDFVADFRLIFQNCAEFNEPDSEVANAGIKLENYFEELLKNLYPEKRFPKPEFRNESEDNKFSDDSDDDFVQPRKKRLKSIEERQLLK

[5] = biological target: T2, Bromodomain-containing protein 9 (Homo sapiens, UniProt Q9H8M2); experiment: Binding affinity to BRD9 bromodomain (unknown origin) incubated for 60 mins by TR-FRET assay
T2 sequence (Q9H8M2 whole entry): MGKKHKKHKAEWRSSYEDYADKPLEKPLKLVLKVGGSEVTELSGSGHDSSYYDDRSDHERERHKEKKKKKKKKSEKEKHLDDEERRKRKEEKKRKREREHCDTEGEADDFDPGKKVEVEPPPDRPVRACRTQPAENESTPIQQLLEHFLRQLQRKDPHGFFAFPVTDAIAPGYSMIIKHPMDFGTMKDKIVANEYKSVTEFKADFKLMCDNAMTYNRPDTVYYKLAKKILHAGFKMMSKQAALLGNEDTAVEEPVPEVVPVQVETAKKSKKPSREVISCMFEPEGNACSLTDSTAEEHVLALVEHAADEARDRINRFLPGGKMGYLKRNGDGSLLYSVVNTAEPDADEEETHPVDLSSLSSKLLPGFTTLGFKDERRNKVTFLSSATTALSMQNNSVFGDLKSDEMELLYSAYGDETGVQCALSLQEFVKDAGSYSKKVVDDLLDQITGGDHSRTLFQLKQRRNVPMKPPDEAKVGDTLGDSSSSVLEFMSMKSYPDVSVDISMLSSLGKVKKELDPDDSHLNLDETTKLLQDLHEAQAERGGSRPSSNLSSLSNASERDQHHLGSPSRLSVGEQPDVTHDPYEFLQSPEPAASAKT

[6] = biological target: CREB-binding protein (Homo sapiens, UniProt Q92793); experiment: Binding affinity to CBP bromodomain (unknown origin) incubated for 60 mins by TR-FRET assay
[7] = Initial unbound plasma concentration in human patient with progression lymphoma at 300 mg,po QD and measured after 24 hrs; format: ADME; conditions: in vivo

CREB-binding protein, sequence (Q92793 whole entry): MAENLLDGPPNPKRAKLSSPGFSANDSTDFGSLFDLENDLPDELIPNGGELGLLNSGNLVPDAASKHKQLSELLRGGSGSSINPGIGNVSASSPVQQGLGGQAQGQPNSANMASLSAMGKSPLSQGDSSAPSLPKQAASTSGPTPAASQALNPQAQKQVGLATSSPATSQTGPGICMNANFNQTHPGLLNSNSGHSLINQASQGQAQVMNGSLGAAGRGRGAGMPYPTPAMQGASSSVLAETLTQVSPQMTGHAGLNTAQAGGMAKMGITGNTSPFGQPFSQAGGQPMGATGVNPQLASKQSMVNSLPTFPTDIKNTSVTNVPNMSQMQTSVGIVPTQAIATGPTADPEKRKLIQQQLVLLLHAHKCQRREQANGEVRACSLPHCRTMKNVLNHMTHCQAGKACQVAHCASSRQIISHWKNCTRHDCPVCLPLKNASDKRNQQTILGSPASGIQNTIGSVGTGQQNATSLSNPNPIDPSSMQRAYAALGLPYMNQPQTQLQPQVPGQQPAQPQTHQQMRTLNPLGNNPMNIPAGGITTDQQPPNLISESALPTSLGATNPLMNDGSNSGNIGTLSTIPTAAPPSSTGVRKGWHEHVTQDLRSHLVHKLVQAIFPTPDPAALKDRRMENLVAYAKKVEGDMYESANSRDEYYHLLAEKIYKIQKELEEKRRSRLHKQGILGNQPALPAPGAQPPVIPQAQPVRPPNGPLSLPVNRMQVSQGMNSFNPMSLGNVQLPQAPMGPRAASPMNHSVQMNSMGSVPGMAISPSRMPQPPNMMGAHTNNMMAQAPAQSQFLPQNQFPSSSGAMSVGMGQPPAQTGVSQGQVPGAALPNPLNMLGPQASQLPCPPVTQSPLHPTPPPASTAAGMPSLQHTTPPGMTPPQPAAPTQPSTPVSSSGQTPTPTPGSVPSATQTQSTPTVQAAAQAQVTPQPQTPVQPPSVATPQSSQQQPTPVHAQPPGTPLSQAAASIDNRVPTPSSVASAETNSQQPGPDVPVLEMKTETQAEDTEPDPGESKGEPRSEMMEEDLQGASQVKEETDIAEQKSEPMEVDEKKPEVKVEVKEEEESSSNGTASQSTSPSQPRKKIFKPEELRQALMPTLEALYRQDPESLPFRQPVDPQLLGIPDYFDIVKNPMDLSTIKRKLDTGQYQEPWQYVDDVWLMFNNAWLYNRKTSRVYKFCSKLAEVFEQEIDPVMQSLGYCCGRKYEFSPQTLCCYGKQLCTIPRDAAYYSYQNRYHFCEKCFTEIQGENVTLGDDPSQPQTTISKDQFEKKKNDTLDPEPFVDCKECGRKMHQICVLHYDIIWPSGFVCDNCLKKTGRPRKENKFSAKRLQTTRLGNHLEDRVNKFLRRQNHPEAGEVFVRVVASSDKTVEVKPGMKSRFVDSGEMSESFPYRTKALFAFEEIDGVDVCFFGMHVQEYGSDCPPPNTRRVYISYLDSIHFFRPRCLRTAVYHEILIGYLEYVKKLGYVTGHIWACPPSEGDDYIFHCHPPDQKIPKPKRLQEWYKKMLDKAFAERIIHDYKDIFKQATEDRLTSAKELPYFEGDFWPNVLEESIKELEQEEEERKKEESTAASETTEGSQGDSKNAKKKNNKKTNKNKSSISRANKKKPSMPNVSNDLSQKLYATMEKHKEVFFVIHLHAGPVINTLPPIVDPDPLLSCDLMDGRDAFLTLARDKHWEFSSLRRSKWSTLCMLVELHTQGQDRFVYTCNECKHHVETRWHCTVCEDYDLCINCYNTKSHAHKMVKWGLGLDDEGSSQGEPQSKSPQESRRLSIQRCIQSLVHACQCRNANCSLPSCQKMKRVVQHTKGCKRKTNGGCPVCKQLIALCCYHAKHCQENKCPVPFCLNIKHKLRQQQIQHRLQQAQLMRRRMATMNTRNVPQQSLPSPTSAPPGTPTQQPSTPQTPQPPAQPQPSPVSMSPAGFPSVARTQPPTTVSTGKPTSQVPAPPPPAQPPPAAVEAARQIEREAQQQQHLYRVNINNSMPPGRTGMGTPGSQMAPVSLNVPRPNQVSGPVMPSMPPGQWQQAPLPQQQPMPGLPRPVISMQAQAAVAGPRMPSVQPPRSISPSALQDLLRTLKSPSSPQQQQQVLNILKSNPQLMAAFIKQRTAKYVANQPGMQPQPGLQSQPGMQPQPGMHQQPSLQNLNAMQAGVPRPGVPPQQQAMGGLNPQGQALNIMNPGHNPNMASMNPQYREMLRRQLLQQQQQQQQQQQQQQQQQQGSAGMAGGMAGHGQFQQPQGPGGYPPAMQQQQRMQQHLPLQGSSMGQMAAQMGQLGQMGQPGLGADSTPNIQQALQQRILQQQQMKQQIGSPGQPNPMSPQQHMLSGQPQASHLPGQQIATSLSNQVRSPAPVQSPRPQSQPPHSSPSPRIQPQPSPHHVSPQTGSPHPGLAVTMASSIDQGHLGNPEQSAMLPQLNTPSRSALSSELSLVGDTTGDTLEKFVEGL

- Cmax [1]: 8.4 µM
- predicted hepatic clearance [2]: 30 mL/min/kg
- IC50 [4]: > 20 µM
- IC50 [5]: > 80 µM
- IC50 [6]: > 20 µM
- C0(unbound) [7]: 0.011 µM
Compound: Cc1noc2c1-c1ccccc1C(c1ccc(Cl)cc1)=N[C@H]2CC(N)=O [PELABRESIB]
- Activity [3]: Toxic
